# Source: ChEMBL document CHEMBL1649383, “Mode of action of epoxyphomalins A and B and characterization of related metabolites from the marine-derived fungus Paraconiothyrium sp” (J Nat Prod, 2010)
# How the values were obtained:
# [1] = tested on: HCT-116; assay: Cytotoxicity against human HCT116 cells at 0.1 ug/ml relative to control; assay type: functional
# [2] = tested on: OVCAR-3; assay: Cytotoxicity against human OVCAR3 cells; assay type: functional, cell-based
# How it was run: (§1)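 Monolayer cell survival and proliferation assay run across a panel of 36 human tumor cell lines, with IC50 determined from the resulting growth data.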
# [3] = tested on: SF-268; assay: Cytotoxicity against human SF268 cells at 0.01 ug/ml relative to control; assay type: functional
# [4] = Cytotoxicity against human LXFL 1121L cells at 1 ug/ml relative to control; assay type: functional
# [5] = Cytotoxicity against human LXFL 529L cells at 1 ug/ml relative to control; assay type: functional
# [6] = Cytotoxicity against human RXF 1781L cells at 0.001 ug/ml relative to control; assay type: functional
# [7] = Cytotoxicity against human LXFL 1121L cells at 10 ug/ml relative to control; assay type: functional
# [8] = Cytotoxicity against human OVXF 1619L cells; assay type: functional, cell-based; how it was run: as §1
# [9] = Cytotoxicity against human BXF 1218L cells at 0.001 ug/ml relative to control; assay type: functional
# [10] = Cytotoxicity against human PAXF 1657L cells at 10 ug/ml relative to control; assay type: functional
# [11] = Cytotoxicity against human OVXF 1619L cells at 0.1 ug/ml relative to control; assay type: functional
# [12] = tested on: CWR22R; assay: Cytotoxicity against human 22Rv1 cells at 1 ug/ml relative to control; assay type: functional
# [13] = Cytotoxicity against human LXFL 529L cells; assay type: functional, cell-based
# How it was run: (§2)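 Monolayer cell survival and proliferation assay run across a panel of 36 human tumour cell lines; IC50 values determined.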
# [14] = Cytotoxicity against human OVXF 1619L cells at 10 ug/ml relative to control; assay type: functional
# [15] = Cytotoxicity against human MEXF 520L cells at 0.1 ug/ml relative to control; assay type: functional
# [16] = tested on: T-24; assay: Cytotoxicity against human T24 cells at 1 ug/ml relative to control; assay type: functional
# [17] = tested on: SF-268; assay: Cytotoxicity against human SF268 cells; assay type: functional, cell-based; how it was run: as §1
# [18] = Cytotoxicity against human OVXF 899L cells at 0.001 ug/ml relative to control; assay type: functional
# [19] = Cytotoxicity against human MEXF 520L cells at 0.01 ug/ml relative to control; assay type: functional
# [20] = Cytotoxicity against human MEXF 514L cells at 0.1 ug/ml relative to control; assay type: functional
# [21] = Cytotoxicity against human MEXF 462NL cells; assay type: functional, cell-based; how it was run: as §1
# [22] = Cytotoxicity against human LXFA 526L cells at 10 ug/ml relative to control; assay type: functional
# [23] = Cytotoxicity against human UXF 1138L cells at 0.1 ug/ml relative to control; assay type: functional
# [24] = Cytotoxicity against human MEXF 520L cells at 10 ug/ml relative to control; assay type: functional
# [25] = tested on: NCI-H460; assay: Cytotoxicity against human H460 cells; assay type: functional, cell-based
# How it was run: (§3)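 Monolayer cell survival and proliferation assay, run within a panel of 36 human tumor cell lines; IC50 determined per cell line.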
# [26] = Cytotoxicity against human LXFA 629L cells at 1 ug/ml relative to control; assay type: functional
# [27] = tested on: SF-268; assay: Cytotoxicity against human SF268 cells at 0.1 ug/ml relative to control; assay type: functional
# [28] = Cytotoxicity against human PAXF 1657L cells; assay type: functional, cell-based; how it was run: as §1
# [29] = Cytotoxicity against human LXFL 1121L cells at 0.001 ug/ml relative to control; assay type: functional
# [30] = Cytotoxicity against human PAXF 1657L cells at 1 ug/ml relative to control; assay type: functional
# [31] = Cytotoxicity against human CNXF 498NL cells; assay type: functional, cell-based; how it was run: as §3
# [32] = tested on: HCT-116; assay: Cytotoxicity against human HCT116 cells at 0.01 ug/ml relative to control; assay type: functional
# [33] = Cytotoxicity against human LXFL 1121L cells; assay type: functional, cell-based; how it was run: as §2
# [34] = Cytotoxicity against human OVXF 1619L cells at 1 ug/ml relative to control; assay type: functional
# [35] = Cytotoxicity against human MAXF 401NL cells at 0.1 ug/ml relative to control; assay type: functional
# [36] = Cytotoxicity against human HNXF 536L cells at 0.1 ug/ml relative to control; assay type: functional
# [37] = Cytotoxicity against human MEXF 462NL cells at 10 ug/ml relative to control; assay type: functional
# [38] = tested on: OVCAR-3; assay: Cytotoxicity against human OVCAR3 cells at 0.1 ug/ml relative to control; assay type: functional
# [39] = Cytotoxicity against human OVXF 899L cells at 10 ug/ml relative to control; assay type: functional
# [40] = tested on: SF-268; assay: Cytotoxicity against human SF268 cells at 0.001 ug/ml relative to control; assay type: functional
# [41] = Cytotoxicity against human RXF 393NL cells at 0.01 ug/ml relative to control; assay type: functional
# [42] = Cytotoxicity against human PXF 1752L cells at 10 ug/ml relative to control; assay type: functional
# [43] = Cytotoxicity against human PAXF 1657L cells at 0.01 ug/ml relative to control; assay type: functional
# [44] = Cytotoxicity against human LXFA 629L cells; assay type: functional, cell-based; how it was run: as §2
# [45] = tested on: OVCAR-3; assay: Cytotoxicity against human OVCAR3 cells at 1 ug/ml relative to control; assay type: functional
# [46] = Cytotoxicity against human PC3M cells at 10 ug/ml relative to control; assay type: functional, PC-3M
# [47] = Cytotoxicity against human RXF 486L cells at 0.1 ug/ml relative to control; assay type: functional
# [48] = Cytotoxicity against human HNXF 536L cells at 0.001 ug/ml relative to control; assay type: functional
# [49] = Cytotoxicity against human LXFL 529L cells at 0.001 ug/ml relative to control; assay type: functional
# [50] = tested on: T-24; assay: Cytotoxicity against human T24 cells at 0.01 ug/ml relative to control; assay type: functional
# [51] = Cytotoxicity against human CNXF 498NL cells at 0.1 ug/ml relative to control; assay type: functional
# [52] = Cytotoxicity against human LXFA 526L cells; assay type: functional, cell-based; how it was run: as §2
# [53] = Cytotoxicity against human RXF 393NL cells; assay type: functional, cell-based; how it was run: as §1
# [54] = Cytotoxicity against human MEXF 514L cells at 0.01 ug/ml relative to control; assay type: functional
smiles,measurement,setting,value
C=C1[C@@H](O)[C@H]2O[C@@]2(C[C@H]2C(C)=CC[C@H]3C(C)(C)CCC[C@]23C)[C@@H](O)[C@H]1O [EPOXYPHOLAMIN D],Activity,[1],108%
same,IC50,[2],1960 nM
same,IC70,[2],2.71 µg/mL
same,IC90,[2],12.6 µg/mL
same,Activity,[3],97%
same,Activity,[4],97%
same,Activity,[5],85%
same,Activity,[6],98%
same,Activity,[7],5%
same,IC50,[8],10.2 µM
same,IC70,[8],6.09 µg/mL
same,IC90,[8],10 µg/mL
same,Activity,[9],106%
same,Activity,[10],9%
same,Activity,[11],81%
same,Activity,[12],48%
same,IC50,[13],8.58 µM
same,IC70,[13],5.95 µg/mL
same,IC90,[13],11.4 µg/mL
same,Activity,[14],10%
same,Activity,[15],92%
same,Activity,[16],126%
same,IC50,[17],10.4 µM
same,IC70,[17],5.62 µg/mL
same,IC90,[17],8.36 µg/mL
same,Activity,[18],103%
same,Activity,[19],96%
same,Activity,[20],142%
same,IC50,[21],5.79 µM
same,IC70,[21],4.77 µg/mL
same,IC90,[21],10.9 µg/mL
same,Activity,[22],19%
same,Activity,[23],99%
same,Activity,[24],5%
same,IC50,[25],7.48 µM
same,IC70,[25],4.73 µg/mL
same,IC90,[25],8.23 µg/mL
same,Activity,[26],53%
same,Activity,[27],82%
same,IC50,[28],6.32 µM
same,IC70,[28],4.7 µg/mL
same,IC90,[28],9.65 µg/mL
same,Activity,[29],116%
same,Activity,[30],73%
same,IC50,[31],3.45 µM
same,IC70,[31],3.09 µg/mL
same,IC90,[31],7.63 µg/mL
same,Activity,[32],97%
same,IC50,[33],8.94 µM
same,IC70,[33],5.35 µg/mL
same,IC90,[33],8.82 µg/mL
same,Activity,[34],103%
same,Activity,[35],110%
same,Activity,[36],98%
same,Activity,[37],12%
same,Activity,[38],91%
same,Activity,[39],12%
same,Activity,[40],106%
same,Activity,[41],126%
same,Activity,[42],13%
same,Activity,[43],103%
same,IC50,[44],3.2 µM
same,IC70,[44],3.08 µg/mL
same,IC90,[44],8.22 µg/mL
same,Activity,[45],43%
same,Activity,[46],5%
same,Activity,[47],97%
same,Activity,[48],79%
same,Activity,[49],99%
same,Activity,[50],97%
same,Activity,[51],71%
same,IC50,[52],13.5 µM
same,IC70,[52],7.76 µg/mL
same,IC90,[52],12.3 µg/mL
same,IC50,[53],11.8 µM
same,IC70,[53],6.53 µg/mL
same,IC90,[53],10 µg/mL
same,Activity,[54],123%
